Screening results (PubChem)
HTR1A agonist – human 5-HT1a receptor agonists, primary screen, cell-based, CHO, Ga15 NFAT-bla reporter; 5-hydroxytryptamine receptor 1A (Homo sapiens), P08908; CHO 5-HT1a Ga15 NFAT-bla reporter, FRET ratio; 0% basal, 100% maximal reference agonist; activation, % at 10 µM; actives 0.56% (n = 65,000);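 active = activation above the screen-wide mean activation plus 3 SD, cut at about 19% in these data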;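 note: 0% = DMSO wells and 100% = 5-CT at EC100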
5HT1E ag – 5-HT1E receptor agonists, primary screen, cell-based, HTS | CHO 5-HT1E Ga15 NFAT-bla reporter, FRET; 0% DMSO wells, 100% control agonist wells | AID 574, 2007 | actives 0.69% (n = 65,000) | activation, % at 6 µM;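 active = activation above a set limit, the screen-wide mean activation plus 3 SD, cut at about 8.5% in these data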;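 note: 100% = positive control agonist at 1 µM giving full maximal response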
Target sequence (P28566 whole entry, looked up): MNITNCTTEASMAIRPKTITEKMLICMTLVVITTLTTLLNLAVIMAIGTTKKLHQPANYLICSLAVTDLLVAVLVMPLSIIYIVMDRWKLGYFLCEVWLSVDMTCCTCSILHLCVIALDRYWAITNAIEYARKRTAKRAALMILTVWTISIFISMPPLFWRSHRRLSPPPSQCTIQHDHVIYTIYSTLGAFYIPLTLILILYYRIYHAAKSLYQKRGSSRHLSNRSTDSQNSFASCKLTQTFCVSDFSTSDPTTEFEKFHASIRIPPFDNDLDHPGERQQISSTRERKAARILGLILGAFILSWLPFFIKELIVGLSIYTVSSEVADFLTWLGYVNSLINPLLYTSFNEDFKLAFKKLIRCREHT
5-HT1A blocker – human 5-HT1a receptor antagonists, primary screen, cell-based, CHO, Ga15 NFAT-bla reporter. 5-hydroxytryptamine receptor 1A (Homo sapiens), P08908. CHO 5-HT1a Ga15 NFAT-bla reporter, antagonist mode. inhibition, % at 10 µM. actives 0.68% (n = 62,000). AID 612, 2007;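 active = inhibition above the mean of all tested compounds plus 3 SD, cut at about 43% in these data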;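 note: receptor stimulated by 5-CT agonist at 100 nM near EC80; beta-lactamase reporter measured by ratiometric fluorescence of a cleavable substrate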
Jurkat viability – cytotoxicity toward Jurkat T cells, primary screen, cytotoxicity control, cell-based, Jurkat E6.1, 60K MLSMR library; Jurkat E6.1 viability, ATP luminescence, 48 h; inhibition, % at 4 µM; actives 1.2% (n = 56,000); AID 463, 2006;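 active = inhibition above the mean inhibition of all tested compounds plus 3 SD, cut at about 28% in these data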
HEK293 NFkB inh – inhibitors of PMA/ionomycin-induced NF-kB reporter, primary screen, antigen receptor NF-kB inhibitor project, cell-based, HEK-293 luciferase reporter, luminescence; AID 465, 2006; HEK-293 NF-kB luciferase reporter; inhibition, % at 3 µM; actives 0.21% (n = 62,000);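 active = inhibition above the mean of all tested compounds plus 3 SD, cut at about 40% in these data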;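 note: 0% = stimulated DMSO wells and 100% = 10 µM reference inhibitor 5653914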
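System – HEK-293 cells with stable firefly luciferase reporter driven by four HIV NF-kB elements · Doses – one dose, 3 µM · Schedule – 1 h compound pre-incubation, 16 h PMA/ionomycin at 37 °C · Technique – luminescence from luciferase substrate reagent · Measure – percent inhibition normalized per plate to DMSO and reference-inhibitor controls · Replicates – tested once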
HTR1E antagonist – 5-HT1E receptor antagonists, primary screen, cell-based, HTS. CHO 5-HT1E Ga15 NFAT-bla reporter, FRET, antagonist. inhibition, % at 6 µM. 5-hydroxytryptamine receptor 1E (Homo sapiens), P28566. actives 0.99% (n = 65,000). AID 571, 2007;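 active = inhibition above a set limit, the mean inhibition across every tested compound plus 3 SD, cut at about 29% in these data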;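 note: signal is the 460 over 535 nm emission ratio of beta-lactamase substrate; 0% = agonist plus DMSO wells and 100% = wells without agonist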
Numbers without * were called inactive. A selection: hits, their analogues and other compounds. The true share with any hit is near 3.3%.

`CCOC(=O)c1nc(S(C)(=O)=O)ncc1Cl` gave HTR1A agonist -1.8, 5HT1E ag -0.3, 5-HT1A blocker 86.0*, Jurkat viability 100.3*, HEK293 NFkB inh 16.1 and HTR1E antagonist 75.3*.
`CC1(C2(O)CC(c3ccccc3)ON2)CCCCC1` (configuration not stated) gave HTR1A agonist 3.2, 5HT1E ag -0.8 and HTR1E antagonist 36.7*.
Screening Cc1ccc(S(=O)(=O)N2CCOCC2)cc1C(=O)NCc1cn2ccsc2n1 returned HTR1A agonist -1.2, 5HT1E ag -0.3, 5-HT1A blocker -1.6, Jurkat viability -0.4, HEK293 NFkB inh -2.0 and HTR1E antagonist -9.7.
COc1cc(CNc2cc(C)ccc2C)cc(OC)c1OC was read as HTR1A agonist -0.1, 5HT1E ag -1.6, 5-HT1A blocker 13.6, Jurkat viability 9.6, HEK293 NFkB inh -1.2 and HTR1E antagonist 3.1.
For O=C(NCC1CCCO1)C1C2C=CC3(CN(Cc4cccs4)C(=O)C13)O2 (configuration not stated) the results were HTR1A agonist -1.4, 5HT1E ag 28.9*, 5-HT1A blocker 6.7, Jurkat viability 3.3, HEK293 NFkB inh 6.5 and HTR1E antagonist 2.5.
For CCOC(=O)C(C)Sc1nc2c(cnn2-c2ccc(C)cc2)c(=O)[nH]1 (configuration not stated) the results were HTR1A agonist -0.1, 5HT1E ag -0.1, 5-HT1A blocker 25.9, Jurkat viability 49.8*, HEK293 NFkB inh 17.5 and HTR1E antagonist 5.5.
Screening CCOc1cc(C(=O)CSc2nnc(CNc3ccc(Cl)cc3)o2)ccc1NC(=O)CC returned HTR1A agonist -2.4, 5HT1E ag 3.5, 5-HT1A blocker 32.4, Jurkat viability 6.1, HEK293 NFkB inh 5.4 and HTR1E antagonist 58.0*.
`CCc1ccc(-c2nc(CN3CCCC(C(=O)NCCc4ccc(OC)c(OC)c4)C3)c(C)o2)cc1` (configuration not stated) gave HTR1A agonist 37.5*, 5HT1E ag 1.6, 5-HT1A blocker -1.2, Jurkat viability 3.0, HEK293 NFkB inh -0.9 and HTR1E antagonist -16.9.
CCN(CCNC(=O)c1cc(C)nn1-c1ccccc1)c1ccccc1 was read as HTR1A agonist -2.6, 5HT1E ag 0.8, 5-HT1A blocker 16.0, Jurkat viability 1.4, HEK293 NFkB inh 2.0 and HTR1E antagonist -0.6.
CCOc1ccc(OCC)c(NC(=O)C2CCCN(c3nc(C)cc(C)n3)C2)c1 (configuration not stated) was read as HTR1A agonist 0.0, 5HT1E ag 0.5, 5-HT1A blocker 7.2, Jurkat viability 3.3, HEK293 NFkB inh -7.2 and HTR1E antagonist -5.9.
Screening C=CCn1c(N)c(C(=O)OC(C)(C)C)c2nc3ccccc3nc21 returned HTR1A agonist 3.6, 5HT1E ag 1.8 and HTR1E antagonist 11.5.
For COC(=O)CSc1nnc([C@H](Cc2ccccc2)NC(=O)OC(C)(C)C)o1 the results were HTR1A agonist 0.1, 5HT1E ag -0.7, 5-HT1A blocker 2.4, Jurkat viability -7.4, HEK293 NFkB inh 13.4 and HTR1E antagonist 2.5.
COc1cccc(OCC(O)CO)c1 (configuration not stated) was read as HTR1A agonist 0.5, 5HT1E ag 1.1, 5-HT1A blocker 1.7, Jurkat viability -4.8, HEK293 NFkB inh 9.8 and HTR1E antagonist -4.9.
CCN(Cc1ccccc1)C(c1ccccn1)c1nnnn1C(C)(C)CC (configuration not stated) was read as HTR1A agonist -0.7, 5HT1E ag -1.0, 5-HT1A blocker 45.3*, Jurkat viability 5.0, HEK293 NFkB inh 9.0 and HTR1E antagonist 0.6.
For c1ccc2c(c1)CCN(c1ncnc3c1[nH]c1ccccc13)C2 the results were HTR1A agonist 1.5, 5HT1E ag 0.6 and HTR1E antagonist 46.4*.
CC(C)(C)OC(=O)NCCc1nnc(S(=O)(=O)Cc2ccc(Cl)cc2Cl)o1 was read as HTR1A agonist -0.4, 5HT1E ag -1.4, 5-HT1A blocker 68.7*, Jurkat viability 15.2, HEK293 NFkB inh 17.4 and HTR1E antagonist 12.0.
Screening Cc1cc(NC(=O)CCC2CCCC2)no1 returned HTR1A agonist 0.7, 5HT1E ag -0.4, 5-HT1A blocker -8.0, Jurkat viability -0.7, HEK293 NFkB inh 10.8 and HTR1E antagonist 3.9.
`COc1ccc(OC)c(NS(=O)(=O)Cc2ccccc2)c1` gave HTR1A agonist 0.8, 5HT1E ag -0.5, 5-HT1A blocker -7.7, Jurkat viability -3.3, HEK293 NFkB inh 13.6 and HTR1E antagonist 5.5.
Screening Cc1ccc(N2C(=O)CC3(CC4C=CC3C4)C2=O)cc1 (configuration not stated) returned HTR1A agonist -0.3, 5HT1E ag -0.2 and HTR1E antagonist -2.8.
COc1ccc(-c2nnc(SCC(=O)Nc3ncc(C)s3)n2-c2ccccc2)cc1OC was read as HTR1A agonist 2.5, 5HT1E ag 0.0, 5-HT1A blocker -2.7, Jurkat viability 49.5*, HEK293 NFkB inh 12.2 and HTR1E antagonist 13.7.
For Cc1c(-c2cccs2)[n+](=O)c2c(n1[O-])CCCCC2 the results were HTR1A agonist 0.3, 5HT1E ag 0.4, 5-HT1A blocker -7.1, HEK293 NFkB inh 15.4 and HTR1E antagonist -10.1.
Screening CCC(=O)Nc1nc2ccccc2n1Cc1ccc(C)cc1 returned HTR1A agonist 0.0, 5HT1E ag 0.2, 5-HT1A blocker 1.4, Jurkat viability 76.4*, HEK293 NFkB inh 6.8 and HTR1E antagonist -8.5.
For C=CCn1c(=O)c2ccccc2n2c(SC(C)C(=O)Nc3nc(-c4ccccc4)cs3)nnc12 (configuration not stated) the results were HTR1A agonist 0.6, 5HT1E ag 0.0, 5-HT1A blocker 0.2, Jurkat viability 1.1, HEK293 NFkB inh 24.3 and HTR1E antagonist 38.3*.
For O=C(O)c1ccc(CSc2n[nH]c(-c3ccco3)n2)cc1 the results were HTR1A agonist -1.1, 5HT1E ag -0.5, 5-HT1A blocker -3.4, Jurkat viability 0.2, HEK293 NFkB inh 8.6 and HTR1E antagonist -2.8.
Screening CN(C)C(=O)CN(C)S(=O)(=O)c1ccc(Cl)cc1 returned HTR1A agonist -1.1, 5HT1E ag 0.3, 5-HT1A blocker -8.9, Jurkat viability -4.4, HEK293 NFkB inh -7.7 and HTR1E antagonist -10.7.
